Test results as given in ChEMBL document CHEMBL1152496, “N-Terminal 2,3-diaminopropionic acid (Dap) peptides as efficient methylglyoxal scavengers to inhibit advanced glycation endproduct (AGE) formation” (Bioorg Med Chem, 2009).
Blank lines part the entries; values can stand above or below the compound they belong to. Where a SMILES comes first, the peptide text is derived from it. [ ]: non-standard residue; d: D form. dDap = NC[C@@H](N)C(=O)O; Dap = NC[C@H](N)C(=O)O

Experiments:
[1] = Inhibition of alpha-dicarbonyls-induced advanced glycation end product formation assessed as protection against MG-induced loss of bovine pancreatic RNaseA enzyme activity after 48 hrs […]; assay type: physicochemical; set-up: concentration or dose not given beside the values; settings: cattle
Method in brief: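 RNase A was pre-incubated with equimolar MG ± scavenger at 37 °C, pH 7.4. The glycated enzyme (10 µg/mL) was added to a methylene blue–yeast RNA solution (600 µg/mL RNA working concentration), and remaining activity was compared with control.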

[2] = Inhibition of alpha-dicarbonyls-induced advanced glycation end product formation assessed as protection against 100 eq. MG-induced insulin degradation at 3.75 mM after 24 hrs by RP-HPLC; set-up: scale not given: the % may be the effect or the level left; settings: 3750 µM
[3] = Cytotoxicity in human EAhy926 cells assessed as viable cells at 1 mM after 48 hrs by MTT assay
[4] = Cytoprotective activity against MG-induced cytotoxicity in human EAhy926 cells assessed as viable cells at 1 mM after 48 hrs by MTT assay; settings: EA.hy 926
[5] = Inhibition of alpha-dicarbonyls-induced advanced glycation end product formation assessed as protection against MG-induced insulin degradation at 3.75 mM after 5 days by RP-HPLC; assay type: physicochemical; set-up: scale not given: the % may be the effect or the level left; settings: 120 h, 3750 µM
Method in brief: (§1)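 Human insulin (34 µM) was incubated in 10 mM phosphate pH 7.4 with 0.1 M NaCl at 37 °C with MG, ± scavenger at 1.1 mol equiv relative to MG. The standard condition was MG 3.4 mM (100 equiv) with scavenger 3.75 mM for 24 h. Remaining intact insulin was quantified by C18 RP-HPLC (TFA water/acetonitrile gradient) against the insulin-alone control.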

[6] = Inhibition of alpha-dicarbonyls-induced advanced glycation end product formation assessed as protection against 10 eq. MG-induced insulin degradation at 3.75 mM after 24 hrs by RP-HPLC; assay type: physicochemical; set-up: scale not given: the % may be the effect or the level left; settings: 3750 µM; method in brief: as §1
[7] = Inhibition of alpha-dicarbonyls-induced advanced glycation end product formation assessed as protection against 5 eq. MG-induced insulin degradation at 3.75 mM after 24 hrs by RP-HPLC; assay type: physicochemical; set-up: scale not given: the % may be the effect or the level left; settings: 3750 µM; method in brief: as §1
[8] = Inhibition of alpha-dicarbonyls-induced advanced glycation end product formation assessed as protection against MG-induced insulin degradation at 3.75 mM after 2 days by RP-HPLC; assay type: physicochemical; set-up: scale not given: the % may be the effect or the level left; settings: 48 h, 3750 µM; method in brief: as §1
[9] = Inhibition of alpha-dicarbonyls-induced advanced glycation end product formation assessed as protection against MG-induced insulin degradation at 3.75 mM after 7 days by RP-HPLC; assay type: physicochemical; set-up: scale not given: the % may be the effect or the level left; settings: 168 h, 3750 µM; method in brief: as §1
[10] = Inhibition of alpha-dicarbonyls-induced advanced glycation end product formation assessed as protection against 100 eq. MG-induced insulin degradation at 3.75 mM after 24 hrs by RP-HPLC; assay type: physicochemical; set-up: scale not given: the % may be the effect or the level left; settings: 3750 µM; method in brief: as §1
[11] = Mutagenic activity in Salmonella Typhimurium TA98 at 0.1 to 10 uM after 60 hrs by Ames test in presence of human S9 fraction and MG; assay type: toxicity; settings: salmonella enterica subsp. enterica serovar typhimurium, s9, 60 h
Method in brief: (§2)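 Ames assay used a mix of S. typhimurium TA7001–TA7006 and, separately, TA98. Test substance (10, 1, 0.1 µM; alone or with MG; MG alone 10 µM) was incubated ± human liver S9 at 37 °C for 90 min, then in indicator medium for 60 h. Positive controls were 2-aminoanthracene, 4-nitroquinoline N-oxide and 2-nitrofluorene; solvent was the negative control. Duplicate experiments, 48 wells per point.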

[12] = Inhibition of alpha-dicarbonyls-induced advanced glycation end product formation assessed as protection against MG-induced loss of human glyoxalase1 enzyme activity after 48 hrs […]; assay type: physicochemical; set-up: scale not given: the % may be the effect or the level left; settings: 24 h; in the assay text read “24 hrs” for “48 hrs”
Method in brief: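 Human glyoxalase I was pre-incubated with equimolar MG ± scavenger. Substrate hemithioacetal was formed from 2 mM MG and 2 mM reduced glutathione in 50 mM sodium phosphate pH 6.6 (20 min, 37 °C; ~600 µM) and equilibrated 15 min. Enzyme was then added, and S-D-lactoylglutathione formation was followed at 240 nm. One unit = 1 µmol per min.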

[13] = Mutagenic activity in Salmonella Typhimurium at 0.1 to 10 uM after 60 hrs by Ames test in presence of human S9 fraction; assay type: toxicity; settings: salmonella enterica subsp. enterica serovar typhimurium, s9, 60 h; method in brief: as §2
[14] = Inhibition of alpha-dicarbonyls-induced advanced glycation end product formation assessed as protection against MG-induced human glyoxalase1 degradation after 24 hrs by […]; assay type: physicochemical
Method in brief: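 Human glyoxalase I was incubated with MG (protein/MG 1/1) ± scavenger (1.1 or 2.2 equiv) at 37 °C, pH 7.4, for 24 h, then stored at −20 °C. Mobility shift was analysed by non-denaturing PAGE.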

[15] = Inhibition of alpha-dicarbonyls-induced advanced glycation end product formation assessed as protection against MG-induced bovine pancreatic RNaseA degradation after 48 hrs by SDS-PAGE; assay type: physicochemical; settings: cattle
Method in brief: (§3)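 Protein stock (10–15 mg/mL in phosphate buffer) was incubated with MG ± scavenger at 37 °C, pH 7.4, for 48 h, then stored at −20 °C until SDS–PAGE. For RNase A, MG was equimolar to protein and scavenger was 1.1 mol per mol MG.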

[16] = Inhibition of alpha-dicarbonyls-induced advanced glycation end product formation assessed as protection against MG-induced chicken lysozyme degradation after 48 hrs by SDS-PAGE; assay type: physicochemical; method in brief: as §3
[17] = Mutagenic activity in Salmonella Typhimurium TA98 at 0.1 to 10 uM after 60 hrs by Ames test in absence of human S9 fraction and in presence of MG; assay type: toxicity; settings: salmonella enterica subsp. enterica serovar typhimurium, s9, 60 h; method in brief: as §2
[18] = Mutagenic activity in Salmonella Typhimurium at 0.1 to 10 uM after 60 hrs by Ames test in absence of human S9 fraction; assay type: toxicity; settings: salmonella enterica subsp. enterica serovar typhimurium, s9, 60 h; method in brief: as §2
[19] = Mutagenic activity in Salmonella Typhimurium TA98 at 0.1 to 10 uM after 60 hrs by Ames test in presence of human S9 fraction; assay type: toxicity; settings: salmonella enterica subsp. enterica serovar typhimurium, s9, 60 h; method in brief: as §2
[20] = Mutagenic activity in Salmonella Typhimurium at 0.1 to 10 uM after 60 hrs by Ames test in absence of human S9 fraction and in presence of MG; assay type: toxicity; settings: salmonella enterica subsp. enterica serovar typhimurium, s9, 60 h; method in brief: as §2
[21] = Mutagenic activity in Salmonella Typhimurium at 51.7 uM after 60 hrs by Ames test in presence of human S9 fraction; settings: salmonella enterica subsp. enterica serovar typhimurium, s9, 60 h
[22] = Mutagenic activity in Salmonella Typhimurium TA98 at 51.7 uM after 60 hrs by Ames test in presence of human S9 fraction; settings: salmonella enterica subsp. enterica serovar typhimurium, s9, 60 h

Structure (SMILES): NCCCC[C@H](NC(=O)[C@H](N)CN)C(=O)O
viability at 1000 µM [3]: 81%
viability at 1000 µM [4]: 43%

Structure (SMILES): CCCC[C@H](NC(=O)[C@@H](N)CN)C(=O)O
viability at 1000 µM [3]: 94%
viability at 1000 µM [4]: 74%

Structure (SMILES): CC(C)C[C@@H](NC(=O)[C@@H](N)CN)C(=O)O
viability at 1000 µM [3]: 87%
viability at 1000 µM [4]: 71%

Structure (SMILES): NC[C@H](N)C(=O)N[C@@H](Cc1ccccc1)C(=O)O
viability at 1000 µM [3]: 78%
viability at 1000 µM [4]: 67%

Structure (SMILES): CCCC[C@H](NC(=O)[C@H](N)CN)C(=O)O
Activity [2]: 91%

Structure (SMILES): CC(C)C[C@H](NC(=O)[C@@H](N)CN)C(=O)O
Activity [11]: Non-toxic
Activity [12]: 96%
Activity [13]: Non-toxic
Activity [14]: Active
Activity [15]: Active
Activity [1]: 94%
Activity [2]: 87%
Activity [16]: Active
viability at 1000 µM [3]: 78%
Activity [17]: Non-toxic
viability at 1000 µM [4]: 69%
Activity [18]: Non-toxic
Activity [19]: Non-toxic
Activity [20]: Non-toxic

Structure (SMILES): CC(C)C[C@@H](NC(=O)[C@H](N)CN)C(=O)O
Activity [2]: 84%

Structure (SMILES): NC[C@H](N)C(=O)NCC(=O)O (H-[Dap]-Gly-OH)
Activity [1]: 86%
Activity [2]: 67%
viability at 1000 µM [3]: 57%
viability at 1000 µM [4]: 54%

Structure (SMILES): NC[C@H](N)C(=O)N1CCC[C@H]1C(=O)O (H-[Dap]-Pro-OH)
Activity [2]: 77%

Structure (SMILES): C[C@@H](NC(=O)[C@H](N)CN)C(=O)O (H-[dDap]-[dA]-OH)
Activity [1]: 87%
Activity [2]: 71%
viability at 1000 µM [3]: 72%
viability at 1000 µM [4]: 71%

Structure (SMILES): NCCC(N)C(=O)O (racemic)
Activity [2]: 40%

Structure (SMILES): NCC(N)C(=O)O (single isomer, unassigned) [DIAMINOPROPANOIC ACID]
viability at 1000 µM [3]: 81%
viability at 1000 µM [4]: 67%

Structure (SMILES): Nc1ccc2cc3ccccc3cc2c1 [2-AMINOANTHRACENE]
Activity [21]: Toxic
Activity [22]: Toxic

Structure (SMILES): N=C(N)NCCC[C@H](N)C(=O)O [ARGININE]
Activity [2]: 18%

Structure (SMILES): NCCC(=O)N[C@@H](Cc1cnc[nH]1)C(=O)O [CARNOSINE]
Activity [2]: 0%
viability at 1000 µM [3]: 97%
viability at 1000 µM [4]: 54%

Structure (SMILES): N[C@@H](CS)C(=O)O [CYSTEINE]
Activity [2]: 69%

Structure (SMILES): NCCCC[C@H](N)C(=O)O [LYSINE]
Activity [2]: 0%

Structure (SMILES): CN(C)C(=N)N=C(N)N [METFORMIN]
Activity [2]: 11%
viability at 1000 µM [3]: 84%
viability at 1000 µM [4]: 53%

Structure (SMILES): N=C(N)NN [PIMAGEDINE]
Activity [1]: 70%
Activity [2]: 85%
viability at 1000 µM [3]: 94%
viability at 1000 µM [4]: 75%

Further lines, with some results ahead:

Activity [1]: 70%
Activity [2]: 66%
Structure (SMILES): NC[C@@H](N)C(=O)N[C@H](Cc1ccccc1)C(=O)O

Activity [2]: 69%
Structure (SMILES): NC[C@H](N)C(=O)NCCC(=O)O

Activity [2]: 74%
Structure (SMILES): NC[C@@H](N)C(=O)N[C@@H](Cc1ccc(C(F)(F)F)cc1)C(=O)O

Activity [5]: 85%
Activity [6]: 90%
Activity [2]: 83%
Activity [7]: 90%
Activity [8]: 88%
Activity [9]: 88%
Activity [10]: 83%
Structure (SMILES): CC(C)C[C@H](NC(=O)[C@H](N)CN)C(=O)O

Activity [1]: 20%
Activity [2]: 98%
Structure (SMILES): NCC(N)C(=O)O (stereo not given)

Activity [2]: 61%
Structure (SMILES): NC[C@@H](N)C(=O)N[C@H](CC(=O)O)C(=O)O

Activity [1]: 91%
Activity [2]: 75%
Structure (SMILES): CC[C@H](C)[C@H](NC(=O)[C@@H](N)CN)C(=O)O (H-[Dap]-Ile-OH)
viability at 1000 µM [3]: 86%
viability at 1000 µM [4]: 79%

Activity [15]: Active
Activity [1]: 91%
Activity [2]: 71%
Activity [16]: Active
Structure (SMILES): CC(C)[C@H](NC(=O)[C@@H](N)CN)C(=O)O (H-[Dap]-Val-OH)
viability at 1000 µM [3]: 96%
viability at 1000 µM [4]: 93%

Activity [2]: 53%
Structure (SMILES): NC[C@@H](N)C(=O)NC(Cc1ccc(F)cc1)C(=O)O (mixture of isomers)

Activity [2]: 69%
Structure (SMILES): CC(C)(S)C(N)C(=O)O (racemic) [DL-PENICILLAMINE]
viability at 1000 µM [3]: 86%
viability at 1000 µM [4]: 61%

Activity [2]: 74%
Structure (SMILES): CCCCCCCCCCCCCCCCOC(=O)[C@H](CC(C)C)NC(=O)C(N)CN (single isomer, unassigned)
viability at 1000 µM [3]: 23%
viability at 1000 µM [4]: 33%

Activity [2]: 14%
Structure (SMILES): Cc1ncc(CO)c(CN)c1O [PYRIDOXAMINE]
viability at 1000 µM [3]: 92%
viability at 1000 µM [4]: 32%
